Published values of several laboratories.
Each line is one published result; the experiments were not run side by side.
Target: Serine/threonine-protein kinase D3 (PRKD3, Homo sapiens, UniProt O94806)
One construct used (O94806 1-890): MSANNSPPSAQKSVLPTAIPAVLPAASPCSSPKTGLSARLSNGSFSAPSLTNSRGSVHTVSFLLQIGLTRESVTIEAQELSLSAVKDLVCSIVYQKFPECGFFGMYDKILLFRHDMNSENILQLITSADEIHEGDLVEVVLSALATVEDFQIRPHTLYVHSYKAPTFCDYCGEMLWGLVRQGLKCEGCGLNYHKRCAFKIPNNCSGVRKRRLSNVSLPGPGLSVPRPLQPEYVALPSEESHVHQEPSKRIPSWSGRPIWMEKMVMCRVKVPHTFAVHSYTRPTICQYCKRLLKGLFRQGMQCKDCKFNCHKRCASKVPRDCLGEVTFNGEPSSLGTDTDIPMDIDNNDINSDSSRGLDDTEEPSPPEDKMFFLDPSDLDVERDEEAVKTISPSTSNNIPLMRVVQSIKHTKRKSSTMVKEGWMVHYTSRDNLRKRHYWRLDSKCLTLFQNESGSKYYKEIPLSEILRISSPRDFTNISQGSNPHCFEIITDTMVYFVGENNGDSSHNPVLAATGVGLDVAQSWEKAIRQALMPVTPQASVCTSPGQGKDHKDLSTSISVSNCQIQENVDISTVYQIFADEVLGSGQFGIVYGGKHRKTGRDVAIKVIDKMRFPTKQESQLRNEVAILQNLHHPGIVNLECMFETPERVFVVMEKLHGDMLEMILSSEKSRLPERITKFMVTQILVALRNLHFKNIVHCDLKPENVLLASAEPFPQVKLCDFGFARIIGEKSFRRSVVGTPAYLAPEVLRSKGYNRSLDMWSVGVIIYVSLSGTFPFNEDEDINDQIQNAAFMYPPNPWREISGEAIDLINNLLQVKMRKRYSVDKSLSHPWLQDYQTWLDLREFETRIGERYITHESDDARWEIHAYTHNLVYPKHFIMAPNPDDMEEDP

CCN1CCN(Cc2ccc(C(=O)Nc3ccc(C)c(Oc4ccc5c(c4)CC(=O)N5)c3)cc2C(F)(F)F)CC1 — remaining binding (binding; competition with immobilised ligand; 1 µM): 100%
CN(C)c1nccc(-c2cnc3ncccn23)n1 — remaining binding (binding; 1 µM): 100%
O=C(c1ccc(Nc2ncc(Cl)c(-c3cc4ccccc4s3)n2)cc1)N1CCC(N2CCCC2)CC1 — remaining binding (binding; competition with immobilised ligand; 1 µM): 18%
F[C@@H]1CCN(c2nccc(-c3cnn4ncccc34)n2)C1 — remaining binding (binding; 1 µM): 76%
Cc1c[nH]c2nccc(Oc3c(F)cc(Nc4cc(Cl)nc(N)n4)cc3F)c12 — remaining binding (cell-free assay; competition with immobilised ligand; 0.1 µM): 100%
COc1ccnn2ncc(-c3ccnc(N(C)C)n3)c12 — remaining binding (binding; 1 µM): 100%
O=C(Nc1c[nH]nc1C(=O)NC1CCNCC1)c1cc(F)cc(F)c1 — remaining binding (binding; competition with immobilised ligand; 1 µM): 100%
O=C(c1ccc(Nc2nccc(-c3cc4ccccc4s3)n2)cc1)N1CCC(N2CCCC2)CC1 — remaining binding (binding; competition with immobilised ligand; 1 µM): 50%
CNC(=O)[C@@H]1CC[C@@H](n2c(-c3ccc4cnccc4c3)nc3ccc(C(=O)NCc4cccc(C(N)=O)c4)cc32)C1 — remaining binding (binding; competition with immobilised ligand; 1 µM): 91%
N[C@H]1CCN(c2nccc(-c3cnn4ncccc34)n2)C1 — remaining binding (binding; 1 µM): 91%
CS(=O)(=O)N1CCCC(NC(=O)[C@H](CCC2CCCCC2)NC(=O)c2ccc(CNC(=O)c3cnc4ccccn34)cc2)C1 (stereo partly drawn) — remaining binding (cell-free assay; competition with immobilised ligand; 0.1 µM): 90%
C[C@@H](c1ccc(-n2cnc3c(N)ncnc32)cc1)N1CCc2nn(C)c(Cc3ccccc3)c2C1=O — remaining binding (binding; competition with immobilised ligand; 0.1 µM): 85%
COc1cccc(CNC(=O)c2nc3scc(COCc4ccc(C(=O)O)cc4)c3c(=O)[nH]2)c1 — remaining binding (cell-free assay; competition with immobilised ligand; 1 µM): 100%
COc1cnc(Nc2cccc(S(N)(=O)=O)c2)nc1N1CCN(c2ccccc2)C(=O)C1 — remaining binding (binding; competition with immobilised ligand; 1 µM): 92%
O=C(NCCCN1CCOCC1)c1ccc(Nc2nccc(-c3cc4ccccc4s3)n2)cc1 — remaining binding (binding; competition with immobilised ligand; 1 µM): 32%
O=C(O)[C@@H]1[C@@H](Cn2nnc3ccccc3c2=O)CC[C@H]1C(=O)c1ccc(OCCC2CCOCC2)cc1 — remaining binding (cell-free assay; competition with immobilised ligand; 1 µM): 100%
CN(C)c1nccc(-c2cnn3ncccc23)n1 — remaining binding (binding; 1 µM): 100%
FC(F)(F)c1ccc2c(c1)nc(-c1cccnc1)n2C1CC1 — remaining binding (cell-free assay; competition with immobilised ligand; 1 µM): 100%
C=CC(=O)N1CCC(C(=O)NCC(=O)N2CCN(c3nc(-c4cnc(N)nc4C(F)F)nc(N4CCOCC4)n3)CC2)CC1 — remaining binding (binding; competition with immobilised ligand; 1 µM): 93%
C[C@H]1CCN(c2nccc(-c3cnn4ncccc34)n2)C1 — remaining binding (binding; 1 µM): 59%
Cc1nccc(COC(=O)N2C[C@@H]3[C@@H](CNC(=O)c4ccc5[nH]nnc5c4)[C@@H]3C2)n1 — remaining binding (cell-free assay; competition with immobilised ligand; 1 µM): 100%
